Measured values from different studies.
Compare with care: the assays were run in different laboratories.
Target: Rhodopsin kinase GRK1 (GRK1, Homo sapiens, UniProt Q15835)
Sequence (Q15835 1-563, as in one of the studies): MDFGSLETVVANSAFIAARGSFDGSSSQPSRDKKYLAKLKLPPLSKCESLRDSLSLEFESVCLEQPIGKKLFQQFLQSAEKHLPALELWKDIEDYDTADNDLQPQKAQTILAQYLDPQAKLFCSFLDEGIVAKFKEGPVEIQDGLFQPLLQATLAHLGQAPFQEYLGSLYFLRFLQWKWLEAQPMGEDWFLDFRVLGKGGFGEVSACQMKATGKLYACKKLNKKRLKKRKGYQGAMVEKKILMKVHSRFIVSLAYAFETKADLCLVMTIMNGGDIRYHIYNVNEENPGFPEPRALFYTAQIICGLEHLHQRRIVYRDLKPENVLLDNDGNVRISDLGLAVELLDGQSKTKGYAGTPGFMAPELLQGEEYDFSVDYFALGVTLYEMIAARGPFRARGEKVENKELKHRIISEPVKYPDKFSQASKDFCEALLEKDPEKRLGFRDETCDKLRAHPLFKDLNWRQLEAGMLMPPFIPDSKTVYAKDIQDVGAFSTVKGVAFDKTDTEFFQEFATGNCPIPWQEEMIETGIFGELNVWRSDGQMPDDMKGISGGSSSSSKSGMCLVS

| SMILES | test | setting | measurement | value |
| --- | --- | --- | --- | --- |
| O=C(Nc1cnn(-c2csc(C(=O)NC3COC3)c2)c1)Nc1c(F)cccc1Cl | enzyme activity, inhibitor | 5 µM | remaining activity | 92.9% |
| Cn1c2c(c3ccc(Cl)c(Cl)c31)C(C#N)C1(CCCC1)NC2=O (stereo not drawn) | thermal stability, DSF | 10 µM | ΔTm | 0 °C |
| Cc1ccc(NC(=O)c2ccc(C)c(C(F)(F)F)c2)cc1C#Cc1nn(C2CCC(O)CC2)c2ncnc(N)c12 (stereo not drawn) | cell-free assay | 10 µM | remaining signal | 94% |
| NS(=O)(=O)c1cc(NC(=O)Cc2ccccc2)ccc1Oc1cccc(Cl)c1 | cell-free assay, competition with immobilised ligand | 1 µM | remaining binding | 83% |
| Cc1cc(NC(=O)c2cccc3cc(-c4cccc5[nH]nc(N)c45)ccc23)ccc1F | enzyme activity, inhibitor | 0.1 µM | activity vs control | 85% |
| Cn1c2c(c3ccc(Cl)c(Cl)c31)C(C#N)C1(CCCCC1)NC2=O (racemic) | thermal stability, DSF | 10 µM | ΔTm | 0.1 °C |
| CC(C)(O)[C@H]1CC[C@H](Nc2ccc3ncc(-c4cccc(C(F)(F)F)c4)n3n2)CC1 | enzyme activity, inhibitor | 1 µM | remaining activity | 89.2% |
| CNCc1ccccc1-c1csc([C@H](C)Nc2nc(C)nc3cc(OC)c(OC)cc23)c1 | cell-free assay, competition with immobilised ligand | 1 µM | remaining binding | 100% |
| Cn1c2c(Cl)c(Cl)ccc2c2cc[nH]c(=O)c21 | thermal stability, DSF | 10 µM | ΔTm | 1.5 °C |
| COc1ccc2c(c1)O[C@H](c1ccc(OC)c(OC)c1)C[C@@H]2NC(=O)C1(c2ccc3c(c2)OC(F)(F)O3)CC1 | cell-free assay, competition with immobilised ligand | 1 µM | remaining binding | 97% |
| Cc1ccc(C(=O)NCc2ccsc2)cc1C#Cc1cn(C(C)C)c2ncnc(N)c12 | enzyme activity, inhibitor | 1 µM | activity vs control | 106% |
| Cc1cnc(NC2CCOCC2)nc1-n1cnc(C(=O)NC(CN)c2cc(F)cc(Cl)c2)c1 (stereo not drawn) | enzyme activity, inhibitor, radiometric | 1 µM | remaining activity | 98% |
| Cn1c2c(Cl)c(Cl)ccc2c2cc(N)[nH]c(=O)c21 | thermal stability, DSF | 10 µM | ΔTm | 0.5 °C |
| Cc1cc(NC(=O)c2cccc(S(F)(F)(F)(F)F)c2)cc(-n2ccn3nc(-c4cccnc4)cc23)c1 | cell-free assay, competition with immobilised ligand | 1 µM | remaining binding | 50.4% |
| CN1CC(Oc2cnc(C#N)cc2-c2ccn3nc(NC(=O)C4CC4)cc3c2)C1 | enzyme activity, inhibitor | 1 µM | inhibition | 1% |
